Measured values as given in ChEMBL document CHEMBL1141261, “Eremophilane sesquiterpenes from Ligularia macrophylla” (J Nat Prod, 2007).
In brackets after ≈: the same amount, converted by molar mass.

Experiments:
A549 = assay: Cytotoxicity against human A549 cells; assay type: functional, cell-based
Method in brief: (§1)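 Test samples were dissolved in DMSO and diluted into culture medium to a final DMSO level of ≤1% (v/v). Human lung carcinoma A-549 and breast adenocarcinoma MCF-7 lines were used. Cell culture and the remaining steps followed an earlier published protocol.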

MCF7 = assay: Cytotoxicity against human MCF7 cells; assay type: functional, cell-based; method in brief: as §1

Cc1coc2cc3c(c(C)c12)[C@@H](C)CCC3=O
EC50 (A549): 11.9 µg/mL (≈ 52.1 µM) | EC50 (MCF7): 15.2 µg/mL (≈ 66.6 µM)

Cc1cc2c(C)coc2cc1[C@H](C)CCC=O
EC50 (A549): 10 µg/mL (≈ 43.4 µM) | EC50 (MCF7): > 20 µg/mL

C/C=C(/CO)C(=O)O[C@@H]1c2c(C)coc2C[C@@]23O[C@@H]2CC[C@H](C)[C@@]13C
EC50 (A549): > 20 µg/mL | EC50 (MCF7): 17.3 µg/mL (≈ 49.9 µM)

C/C=C(/C)C(=O)O[C@@H]1c2c(C)coc2C[C@]23O[C@H]2CC[C@H](C)[C@@]13C
EC50 (A549): 9.4 µg/mL (≈ 28.4 µM) | EC50 (MCF7): > 20 µg/mL

C/C=C(/C)C(=O)O[C@H]1c2c(C)coc2C[C@H]2C(=O)CC[C@H](C)[C@]21C
EC50 (A549): ≥ 20 µg/mL | EC50 (MCF7): ≥ 20 µg/mL

Cc1coc2c1[C@@H](O)[C@]1(C)[C@@H](C)CC[C@@H]3O[C@@]31C2
EC50 (A549): ≥ 20 µg/mL | EC50 (MCF7): ≥ 20 µg/mL

Cc1coc2cc3c(c(C)c12)[C@@H](C)CC[C@@H]3O
EC50 (A549): 13.8 µg/mL (≈ 59.9 µM) | EC50 (MCF7): 15.2 µg/mL (≈ 66 µM)

CC(C=O)C1=C[C@@]2(C)C(=CC1=O)[C@H](O)CC[C@@H]2C (mixture of isomers)
EC50 (A549): 18.4 µg/mL | EC50 (MCF7): > 20 µg/mL

Cc1cc2c(C)coc2c2c1CCCC2C (stereo not drawn) [FARFUGIN A]
EC50 (A549): 10.9 µg/mL (≈ 50.9 µM) | EC50 (MCF7): 13.6 µg/mL (≈ 63.5 µM)
